This note sets out measurements from ChEMBL document CHEMBL2029285, “Structure-based design of novel class II c-Met inhibitors: 1. Identification of pyrazolone-based derivatives” (J Med Chem, 2012).

A value given as a limit tells only on which side of the number the result lay.

A word on the Ki: it is a measure of affinity in units of concentration, obtained from inhibition or displacement. As usually defined, the IC50 is the point on the concentration scale where inhibition reaches its midpoint. A high value points to lower potency. For orientation: clearance means the volume of plasma or blood freed of the substance per unit of time. Low readings indicate a low capacity for elimination, high ones a high capacity for elimination. For orientation: bioavailability means the share of a dose that reaches the circulation, judged against a reference dose that is usually intravenous. Read a low bioavailability as poor availability. A word on the AUC: it is the area under the concentration-time curve, a measure of exposure. High values mean more exposure, low ones less exposure. What is called inhibition in vivo is the drop in the measured response relative to a control, in per cent. The low end stands for little suppression, the high end for strong suppression.

For data set [1], the target named is T1, Hepatocyte growth factor receptor (Homo sapiens, UniProt P08581). In words: Inhibition of recombinant c-met-mediated gastrin phosphorylation by HTRF assay. On the technique in general: In TR-FRET formats the signal depends on donor and acceptor labels being close together.
The target of data set [2] is T1, Hepatocyte growth factor receptor. In words: Inhibition of HGF-mediated c-met autophosphorylation in serum-starved human PC3 cells after 1 hr by electrochemiluminescent immunoassay. Type of data set: cell-based, PC-3.
Data set [3] deals with Vascular endothelial growth factor receptor 2 (Homo sapiens, UniProt P35968). In words: Inhibition of VEGFR2.
In data set [4] the target is Insulin-like growth factor 1 receptor (Homo sapiens) (UniProt P08069). In words: Inhibition of IGF1R.
Data set [5] in a line: Clearance in Sprague-Dawley rat at 2 mg/kg, iv. Type of data set: ADME, organism-based. Set-up: dose 2 mg/kg, route intravenous. The note with it: in vivo. An outline of the steps: (§1)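 Male Sprague-Dawley rats, 3 animals per study, given 2 mg/kg iv as a solution in DMSO. Clearance, steady-state volume and half-life were derived from plasma pharmacokinetics.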
The nature of data set [6]: Volume of distribution at steady-state in Sprague-Dawley rat at 2 mg/kg, iv. Type of data set: ADME, organism-based. Set-up: dose 2 mg/kg, route intravenous. The note with it: in vivo, read-out: Vdss. An outline of the steps: as §1
Data set [7] can be described thus: Elimination half life in Sprague-Dawley rat at 2 mg/kg, iv. The class given is ADME, organism-based. Further details: dose 2 mg/kg, route intravenous. Particulars: in vivo, read-out: beta t1/2 (converted). The gist of the method: as §1
Data set [8] is described as follows: Oral bioavailability in Sprague-Dawley rat at 5 mg/kg. The class given is ADME, organism-based. Particulars: in vivo. The gist of the method: (§2)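 Male Sprague-Dawley rats, 3 animals per study, dosed orally at 5 mg/kg as a suspension in 1% Tween 80, 99% OraPlus.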
Data set [9] is described as follows: AUC in Sprague-Dawley rat at 5 mg/kg, po. The class given is ADME, organism-based. Further details: dose 5 mg/kg, route oral. The note with it: plasma. The gist of the method:
as §2

In data set [10] the test system is Mus musculus. In words: Inhibition of HGF-mediated c-met autophosphorylation in po dosed Balb/c mouse liver compound administered 2 hrs before and measured after 5 mins of HGF stimulation by electrochemiluminescent assay. Type of data set: functional. An outline of the steps:
(§3)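 Balb/c mice were gavaged at 10, 30 or 100 mg/kg. At 2 h postdose, human HGF was injected iv and livers were harvested 5 min later. Phospho-c-Met was quantified by electrochemiluminescent assay and compared with vehicle + HGF. Mean ± SD, n = 3. Terminal plasma concentrations were measured.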

Data set [11] has as its system Mus musculus. In words: Inhibition of HGF-mediated c-met autophosphorylation in Balb/c mouse liver at 10 mg/kg, po administered 2 hrs before and measured after 5 mins of HGF stimulation by electrochemiluminescent assay. Type of data set: functional. The gist of the method:
as §3

As for `COc1cc2nccc(Oc3ccc(NC(=O)N4CCN(c5ccccc5)C4=O)cc3F)c2cc1OC`, the Ki in data set [1] stood at 1.7 nM. In data set [2], this compound came in with an IC50 of 53 nM.
For `COc1ccc2c(OCc3nnc4ccc(-c5cc(F)c(F)c(F)c5)cn34)ccnc2c1`, in data set [1], the Ki amounted to 4.8 nM.
`COc1cc2nccc(Oc3ccc(NC(=S)NC(=O)Cc4ccccc4)cc3F)c2cc1OC`: in data set [3], the Ki was 103 nM.
`COc1cc2nccc(Oc3ccc(N(C)C(=O)c4c(C)n(C)n(-c5ccccc5)c4=O)cc3F)c2cc1OC`: in [1], the Ki is above 20000 nM. The compound further returned an IC50 in [2] above 20000 nM.
For `COc1cc2nccc(Oc3ccc(NC(=O)c4c(C)n(C)n(-c5ccccc5)c4=O)cc3F)c2cc1OC`, the INH in data set [3] came to 6.2 nM. This compound also gave an INH in data set [4] of 65 nM. For the same compound, the clearance in data set [5] is 0.583 mL/min/kg. For the same compound, the Vd in [6] is 0.242 L/kg. Further, the half-life in [7] was 4.6 h. The bioavailability in [8] was determined as 94%. In addition, the AUC in data set [9] stood at 258 µM·h. Moreover, in the data set on Mus musculus [10], the ED90 was below 30 mg/kg and the inhibition result was “Dose-dependent effect”. Further, the inhibition in vivo at 10 mg/kg in the data set with Mus musculus [11] was determined as 85%.
